High-throughput results: PubChem, Broad Institute
An excerpt weighted towards active compounds, which were near 2.2% of everything screened.
Rtt109 Vps75 = C. albicans Rtt109 histone acetyltransferase inhibition; AID 540336; 0.16% of 330,000 active; inhibition, % at 34.9 µM; purified Rtt109/Vps75, ThioGlo CoA-SH fluorescence, 4 h; Q5AAJ8;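 active = inhibition of at least 50% in every replicate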
Target sequence (Q5AAJ8 whole entry, looked up): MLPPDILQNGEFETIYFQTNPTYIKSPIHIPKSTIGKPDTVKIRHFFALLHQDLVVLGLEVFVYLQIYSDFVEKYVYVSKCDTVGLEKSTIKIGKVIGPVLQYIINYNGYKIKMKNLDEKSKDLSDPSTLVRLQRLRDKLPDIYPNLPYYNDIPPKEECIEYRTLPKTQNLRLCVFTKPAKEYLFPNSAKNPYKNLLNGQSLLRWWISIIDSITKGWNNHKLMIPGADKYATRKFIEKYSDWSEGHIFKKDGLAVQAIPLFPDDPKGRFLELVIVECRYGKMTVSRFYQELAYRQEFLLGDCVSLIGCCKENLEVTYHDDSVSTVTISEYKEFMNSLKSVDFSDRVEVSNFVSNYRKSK
DYRK1A inh = inhibitors of rat Dyrk1A kinase; AID 504441; inhibition, % at 12.5 µM; 0.43% of 310,000 active; ADP-Glo luminescence, NFATc1 peptide; in the data active = inhibition above about 50%;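 note: plate controls were vehicle with enzyme for no effect and no enzyme for full effect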
CAL PDZ FP-1 = blocks peptide binding to human CAL PDZ domain | inhibition, % at 20 µM | AID 504414 | purified CAL PDZ, TMR-peptide fluorescence polarization, 1 h | 0.02% of 330,000 active;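 active = highest replicate inhibition of at least 40%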;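 note: plate controls were DMSO neutral control wells for no effect and unlabeled competitor peptide control wells for full effect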
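Assay system – tagged CAL PDZ protein CerCALP, purified · Timing – 1 h at RT · Compound – single point, 20 µM · Measured by – fluorescence polarization from S- and P-plane intensities, G-factor corrected · Evaluation – inhibition from polarization loss · Probe or stimulus – TMR reporter peptide T*-PRC34 · Buffer or medium – pH 7.4 phosphate-saline buffer, reducing agent, detergent, IgG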
CAL PDZ FP-2 = inhibitors of human CAL PDZ peptide binding; Q9HD26; purified CAL PDZ, TMR-peptide fluorescence polarization, 1 h; inhibition, % at 24.9 µM; 0.92% of 300,000 active;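 active = mean inhibition of at least 30% with at least half of replicates also reaching 30%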;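 note: 0% = DMSO neutral control and 100% = excess unlabeled competitor peptide PRC23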
CDK5 p35 inh = blocks human CDK5/p35 kinase activity; Q00535+Q15078; Recombinant CDK5/p35, ADP-Glo luminescence, 60 min; inhibition, % at 10 µM; 0.01% of 330,000 active; AID 488839;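 active = highest replicate inhibition of at least 50% and at least 75% of replicates reaching 50%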;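 note: plate controls were DMSO neutral control for no effect and GW8510 at 10 µM for full effect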
dFosB activator = activators of mouse delta FosB homodimer; purified delta FosB, TAMRA-CDK5 oligo fluorescence polarization; percent of positive-control signal above neutral wells; activation, % at 25 µM; P13346; 0.99% of 340,000 active;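 active = mean activation above about 17%, with every replicate also reaching it, limit read from the data, passing the limit was not always enough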
Active calls of the source: *; u = inconclusive; x = no result shown; + = active, no number.

SMILES	Rtt109 Vps75	DYRK1A inh	CAL PDZ FP-1	CAL PDZ FP-2	CDK5 p35 inh	dFosB activator
C/C(=N\NC(=O)c1nnn(-c2nonc2N)c1-c1ccccc1)c1ccccc1O	-3	4	2	-1	-1	33*
CCCCCn1nc(C(=O)N(CC(C)C)c2c(N)n(CCCC)c(=O)[nH]c2=O)c2ccccc2c1=O	4	1	-2	11	0	-7
COc1ccc(C2(C)NC(=O)N(CC(=O)c3cc(C)n(C4CC4)c3C)C2=O)cc1OC (stereo not given)	-7	4	-1	54*	2	-9
CCN1CCN(Cc2ccc(NC(=O)c3ccc(C)c(NC(=O)c4nccn4C)c3)cc2C(F)(F)F)CC1	5	4	-3	1	0	-22
Nc1ccc(Nc2ccncc2[N+](=O)[O-])cc1	50*	-1	-1	-1	0	-5
Cc1ccc(S(=O)(=O)NCCNc2ccc(Br)c(C)c2)cc1	-9	-3	0	39*	0	-6
CCOc1ccc2[nH]c3nc(SCC(=O)OC(C)C)nnc3c2c1	7	4	-1	8	1	5
CCN1C(c2ccccc2)=C(c2ccccc2)S/C1=C\C=C1/SC(=S)N(C)C1=O	-2	-7	-7	-7	5	-13
CC(C)C(=O)Nc1cccc(NC(=S)NC(=O)c2ccc3c(c2)OCO3)c1	-3	-6	-3	0	1	2
CC(=O)N(c1ccc2oc(=O)sc2c1)S(=O)(=O)c1cccc2cccnc12	135*	-4	0	-5	-1	2
Cc1ccccc1OCC(=O)NCC(=O)OCC(=O)c1ccc([N+](=O)[O-])cc1	130*	-7	0	-1	1	-6
O=[N+]([O-])c1ccc(NC(=S)N2CCc3ccccc3C2)cc1	4	0	0	-5	0	-3
Cc1cccc(Nc2nc(NCc3ccco3)nc(N)c2[N+](=O)[O-])c1	-5	17	2	-5	-1	5
Nc1nc(Nc2cccc(Cl)c2)nc(NCc2ccco2)c1[N+](=O)[O-]	5	7	-3	-5	0	58*
CCCN(C(=O)Cn1nc(C)c([N+](=O)[O-])c1C)c1c(N)n(Cc2ccccc2)c(=O)[nH]c1=O	3	-1	0	x	0	18*
COc1ccc2c(-c3ccc(OCCN4CCCCC4)cc3)c(-c3ccccc3OC)sc2c1	-6	0	-1	32*	-2	48*
O=C(O)c1cccc(S(=O)(=O)NNc2ccccc2C(F)(F)F)c1	9	4	0	+	1	-2
CCOc1ccc(NC(=O)CC2C(=O)N(c3cccc(OC)c3)C(=O)N2CCOC)cc1 (stereo not given)	-14	-5	-2	59*	1	-2
Cc1c(Cl)cccc1NC(=S)N(CCN(C)C)C(C)c1ccccn1 (stereo not given)	-4	-3	0	81*	-3	-4
O=C(NC(=S)Nn1cnnc1)c1ccccc1Br	-6	x	0	53*	1	4
Nc1nc(Nc2ccc(Cl)cc2)nc(NCc2ccco2)c1[N+](=O)[O-]	-5	18	0	-3	1	57*
C/C(=C/C(=O)N1CCc2ccccc21)C(=O)O	-1	-7	-1	0	1	-5
C[C@H]1[C@@H](c2ccccc2)Oc2ccc(Cl)cc2S(=O)(=O)N1Cc1ccc(F)cc1F	4	8	-1	-15	0	-9
CCN(CC)CCNC(Cc1ccccc1)c1cccc(OC)c1 (stereo not given)	-2	x	0	-2	-1	0
CCN(C(=O)c1ccc(=O)n(C)n1)c1c(N)n(Cc2ccccc2)c(=O)[nH]c1=O	-4	-2	1	38*	-1	-6
SMILES	Rtt109 Vps75	DYRK1A inh	CAL PDZ FP-1	CAL PDZ FP-2	CDK5 p35 inh	dFosB activator
CN1/C(=C\C(=O)COC(=O)CNC(=O)c2ccccc2F)C(C)(C)c2ccccc21	-4	-1	-1	-3	-1	9
O=C(CSc1nnc(NC(=O)c2ccco2)s1)Nc1ccc2c(c1)OCCO2	-7	x	-1	-2	-2	66*
O=C1C2C3CC(C(Br)C3Br)C2C(=O)N1c1ccccn1 (stereo not given)	-4	7	-1	44*	1	0
CCc1c(C)sc(NC(=O)/C=C/C(=O)O)c1C(N)=O	-10	3	0	x	-3	4
O=C(NCCC(=O)N(Cc1ccco1)Cc1cccs1)c1ccc(Br)cc1	1	-2	-2	3	-3	-11
CCN1CCN(C(=O)c2ccc(NS(=O)(=O)c3ccccc3)cc2)CC1	14	-6	0	-5	1	2
COc1ccc(-c2cc3c(=O)n(CC(=O)NCc4ccc(Cl)cc4)ncn3n2)cc1	-7	2	-1	x	0	0
Cc1ccc(C(=O)Nc2cccc(C(=O)N/N=C/c3ccc(F)cc3)c2)cc1	-1	-9	-2	75*	0	-1
CN(C)C(=O)c1ccc(-n2cccn2)nc1	-6	-2	x	2	1	-8
COc1ccc(NC(=O)NNC(=O)COc2ccc3ccccc3c2)cc1OC	2	-2	0	1	0	-28
Cc1[nH]c2ccccc2c1/C=N/Nc1nc(Nc2ccccc2)nc(N2CCOCC2)n1	2	-1	-2	-3	1	23*
Oc1ccc(/C=N/Nc2cc(N3CCCC3)nc(N3CCCC3)n2)cc1	2	12	0	3	-1	13
O=C(NCc1ccc(Cl)cc1)c1ccc(CNc2c(N3CCOCC3)c(=O)c2=O)cc1	-5	-3	-1	69*	-2	-2
O=C(Nc1ccc(Cl)c(S(=O)(=O)N2CCCC2)c1)c1nn(CCO)c(=O)c2ccccc12	10	1	-3	39*	-2	-19
COc1ccc(-c2noc(-c3ccccc3C(=O)NCC3CCCO3)n2)cc1 (stereo not given)	6	3	-1	70*	0	2
CCOC(=O)c1cc2nc(OCC)nc(OCC)c2[nH]1	-7	-1	0	41*	-1	-19
COc1cc(/C=N/NC(N)=S)ccc1OCC(=O)Nc1ccc(C)c(C)c1	-16	-1	1	1	0	-1
CCN1C(=O)c2ccc(C(=O)Nc3ncc(C)s3)cc2C1=O	8	-3	13	47*	2	-10
CN(C)CCCN(C(=O)COc1ccc(Cl)cc1)c1nc2cc3c(cc2s1)OCCO3	8	8	-4	-1	1	u
COc1ccc(NC(=O)c2cccc(N3C(=O)c4ccc(C(=O)Nc5ccc(OC)c(O)c5)cc4C3=O)c2)cc1O	14	-3	0	6	0	-7
COc1ccc(OC)c(C2CC(=O)N3CN(c4ccc(C)c(Cl)c4)CSC3=C2C#N)c1 (stereo not given)	91*	6	0	-3	1	-9
